ChEMBL document CHEMBL4330093, “Biphenyl Gal and GalNAc FmlH Lectin Antagonists of Uropathogenic E. coli (UPEC): Optimization through Iterative Rational Drug Design” (J Med Chem, 2019)
Values after ≈ are worked out from the molar mass of the structure shown.

Tests used:
[1] = Stability of the compound in simulated gastric fluid assessed as compound remaining after 6 hrs; type: ADME; conditions: for Stability: simulated gi fluid, 6 h
[2] = Stability of the compound in simulated intestinal fluid assessed as compound remaining after 2 hrs; type: ADME; conditions: for Stability: simulated gi fluid, 2 h
[3] = Half life in mouse liver microsomes; type: ADME, Microsome; conditions: for t1/2: microsomes
[4] = Stability in mouse plasma assessed as compound remaining after 2 hrs; type: ADME, cell-free; conditions: for Stability: 2 h
[5] = Drug metabolism in mouse plasma assessed as phenol product metabolite formation; type: ADME, cell-free
[6] = Drug metabolism in mouse urine assessed as phenol product metabolite formation; type: ADME, tissue-based
[7] = Oral bioavailability in Sprague-Dawley rat at 10 mg/kg by LC/MS/MS analysis; type: ADME, organism-based; conditions: in vivo
[8] = Plasma concentration in CD1 mouse at 20 mg/kg, ip after 4 hrs by LC/MS/MS analysis; type: ADME, organism-based
Procedure, shortened: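 Single 20 mg/kg intraperitoneal injection in mice. Plasma drug concentrations were followed over time, including 4 h and 8 h points. Cmax was read from the profile, AUC was calculated, and half-life was derived.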

[9] = Time at which plasma concentration stays above in vitro Escherichia coli C600 C-terminal 6His-tagged biotinylated FmlH lectin domain inhibitory IC50 in CD1 mouse at 20 mg/kg, ip by LC/MS/MS analysis; type: ADME, organism-based; conditions: in vivo
Procedure, shortened: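 After a single 20 mg/kg IP dose in mice, plasma concentrations were compared with the ELISA IC50 converted to ng/mL. Persistence beyond the last measured point was inferred by extrapolating the plasma kinetics. For the ELISA IC50, biotinylated FmlH lectin domain (20 μg/mL) bound to sialidase-treated bovine submaxillary mucin, with streptavidin-HRP/TMB readout at 450 nm.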

[10] = Kinetic solubility of the compound at pH 7.4; type: physicochemical; conditions: buffer
[11] = Half life in Sprague-Dawley rat at 10 mg/kg, po or 3 mg/kg, iv by LC/MS/MS analysis; type: ADME, organism-based; conditions: in vivo
Procedure, shortened: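 Sprague-Dawley rats got a single 10 mg/kg oral or 3 mg/kg IV dose. Compound was measured over time in plasma and in urine, and t1/2 and clearance were derived from the plasma profile.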

CC(=O)N[C@H]1[C@H](Oc2cccc(F)c2-c2cccc(NS(C)(=O)=O)c2)O[C@H](CO)[C@H](O)[C@@H]1O
Stability [1]: 92%
Stability [2]: 94%
t1/2 [3]: > 2.42 h
Stability [4]: 89%
Drug metabolism [5]: Metabolite_Detected
Drug metabolism [6]: Metabolite_Detected

CC(=O)N[C@H]1[C@H](Oc2cccc(C)c2-c2cccc(NS(=O)(=O)C3CC3)c2)O[C@H](CO)[C@H](O)[C@@H]1O
Stability [1]: 100%
Stability [2]: 100%
t1/2 [3]: > 2.42 h
Stability [4]: 84%
Drug metabolism [5]: Metabolite_Detected
F [7]: < 1%
Drug metabolism [6]: Metabolite_Detected

CC(=O)N[C@H]1[C@H](Oc2cccc(C)c2-c2cccc(NS(C)(=O)=O)c2)O[C@H](CO)[C@H](O)[C@@H]1O
Stability [1]: 100%
Stability [2]: 100%
t1/2 [3]: > 2.42 h
Stability [4]: 100%
Drug metabolism [5]: Metabolite_Detected
concentration at 4 h [8]: 79.5 ng/mL
Time [9]: 6 h
Drug metabolism [6]: Metabolite_Detected

Cc1cccc(O[C@@H]2O[C@H](CO)[C@H](O)[C@H](O)C2NC(=O)C(F)(F)F)c1-c1cccc(NS(C)(=O)=O)c1 (single isomer, unassigned)
remaining at 6 h ([1]; simulated gastric fluid, read-out: Stability): 91%
remaining at 2 h ([2]; simulated intestinal fluid, read-out: Stability): 89%
half-life ([3]; liver microsomes): > 2.42 h
remaining at 2 h ([4]; read-out: Stability): 89%
solubility kinetic ([10]; read-out: Kinetic_solubility): 164 µM (≈ 87.7 µg/mL)
Drug metabolism [5]: Metabolite_Detected
Drug metabolism [6]: Metabolite_Detected

CC(=O)NC1[C@H](Oc2cccc(C(F)(F)F)c2-c2cccc(NS(C)(=O)=O)c2)O[C@H](CO)[C@H](O)[C@@H]1O (single isomer, unassigned)
Stability [1]: 89%
Stability [2]: 92%
t1/2 [3]: > 2.42 h
Stability [4]: 92%
Kinetic_solubility [10]: 197 µM
Drug metabolism [5]: Metabolite_Detected
half-life [11]: 1.16 h
F [7]: < 1%
Drug metabolism [6]: Metabolite_Detected

CC(=O)NC1[C@H](Oc2cccc(C#N)c2-c2cccc(NS(C)(=O)=O)c2)O[C@H](CO)[C@H](O)[C@@H]1O (single isomer, unassigned)
Stability [1]: 87%
Stability [2]: 100%
t1/2 [3]: > 2.42 h
Stability [4]: 89%
Kinetic_solubility [10]: 196 µM
Drug metabolism [5]: Metabolite_Detected
Drug metabolism [6]: Metabolite_Detected
